Experimental data taken from ChEMBL document CHEMBL1141286, “Benzochromenones from the marine crinoid Comantheria rotula inhibit hypoxia-inducible factor-1 (HIF-1) in cell-based reporter assays and differentially suppress the growth of certain tumor cell lines” (J Nat Prod, 2007).
Calls of active or inactive are those of the source. No cut-off for these calls is given here.

How the values were obtained:
SF-539 = assay: Growth inhibition of human SF539 cells; assay type: functional
KM12 = assay: Growth inhibition of human KM12 cells; assay type: functional
Malme-3M = assay: Growth inhibition of human MALME-3M cells; assay type: functional
[1] = Growth inhibition of human OVACAR3 cells; assay type: functional
IGROV-1 = assay: Growth inhibition of human IGROV1 cells; assay type: functional
DU-145 = assay: Growth inhibition of human DU145 cells; assay type: functional
[2] = DPPH radical scavenging activity relative to Trolox; assay type: functional; parameters: concentration or dose not given beside the values
In short: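 Compounds were made up as DMSO stocks and diluted in isopropanol to a final 10 μM. Each was mixed with DPPH in isopropanol at 10 μM or 30 μM DPPH, and absorbance was read at 515 nm. Scavenging was calculated as [1 − OD515(compound)/OD515(control)] × 100, then expressed as a percentage of Trolox activity. One experiment was run in triplicate.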

SK-MEL-5 = assay: Growth inhibition of human SK-MEL5 cells; assay type: functional
NCI-H522 = assay: Growth inhibition of human NCI-H522 cells; assay type: functional
HCT-116 = assay: Growth inhibition of human HCT116 cells; assay type: functional
[3] = Inhibition of 1,10-phenanthroline-induced HIF1 activation in T47D cells by TK-luciferase assay; assay type: cell-based; conditions: Homo sapiens
In short: (§1)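 HIF-1 reporter (pHRE-TK-Luc) assays in transfected PC-3 or T47D cells; HIF-1 induced by hypoxia or by the hypoxia mimetic 1,10-phenanthroline (10 μM); compounds at half-log concentrations; luciferase activity measured; IC50 from experiments in triplicate.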

A549 = assay: Growth inhibition of human A549 cells; assay type: functional
HCT-15 = assay: Growth inhibition of human HCT15 cells; assay type: functional
UACC-257 = assay: Growth inhibition of human UACC257 cells; assay type: functional
HOP-92 = assay: Growth inhibition of human HOP92 cells; assay type: functional
T47D [4] = assay: Growth inhibition of human T47D cells; assay type: functional
HT-29 = assay: Growth inhibition of human HT29 cells; assay type: functional
SK-OV-3 = assay: Growth inhibition of human SK-OV3 cells; assay type: functional
SW-620 = assay: Growth inhibition of human SW620 cells; assay type: functional
786-0 = assay: Growth inhibition of human 786-0 cells; assay type: functional
PC-3 = assay: Growth inhibition of human PC3 cells; assay type: functional
SF-295 = assay: Growth inhibition of human SF295 cells; assay type: functional
COLO 205 = assay: Growth inhibition of human COLO205 cells; assay type: functional
MCF7 = assay: Growth inhibition of human MCF7 cells; assay type: functional
T47D [5] = assay: Inhibition of 1,10-phenanthroline-induced VEGF protein secretion in human T47D cells at 10 uM after 16 hrs by ELISA; assay type: functional, cell-based
In short: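 T47D cells stimulated with 1,10-phenanthroline, compound at 10 μM; secreted VEGF in conditioned media by ELISA, normalized to cell-lysate protein.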

NCI-H460 = assay: Growth inhibition of human NCI-H460 cells; assay type: functional
OVCAR-4 = assay: Growth inhibition of human OVACAR4 cells; assay type: functional
SF-268 = assay: Growth inhibition of human SF268 cells; assay type: functional
[6] = Inhibition of 1,10-phenanthroline-induced HIF1 activation in PC3 cells by TK-luciferase assay; assay type: cell-based; conditions: Homo sapiens, PC-3; in short: as §1
NCI/ADR-RES = assay: Growth inhibition of human NCI/ADR-RES cells; assay type: functional
SK-MEL-28 = assay: Growth inhibition of human SK-MEL28 cells; assay type: functional
ACHN = assay: Growth inhibition of human ACHN cells; assay type: functional
OVCAR-8 = assay: Growth inhibition of human OVACAR8 cells; assay type: functional
SK-MEL-2 = assay: Growth inhibition of human SK-MEL2 cells; assay type: functional
EKVX = assay: Growth inhibition of human EKVX cells; assay type: functional
UACC-62 = assay: Growth inhibition of human UACC62 cells; assay type: functional
[7] = read-out: Log LC50 (the source's name) (converted)

Work on `CCCc1cc(=O)c2c(O)c3c(OC)cc(O)cc3cc2o1` yielded a GI50 (SF-539) of 19.5 µM, an LC50 (SF-539) of 81.3 µM and a TGI (SF-539; read-out: Log TGI (converted)) of 39.8 µM. It also gave a GI50 (KM12) of 17.4 µM, a CC50 (KM12; [7]) of 93.3 µM and a TGI (KM12; read-out: Log TGI (converted)) of 39.8 µM. The GI50 (Malme-3M) was 25.1 µM, the CC50 (Malme-3M; [7]) was 100 µM and the TGI (Malme-3M; read-out: Log TGI (converted)) was 64.6 µM. It also gave a GI50 [1] of 27.5 µM, a CC50 [1, 7] of over 100 µM and a TGI ([1]; read-out: Log TGI (converted)) of over 100 µM. The GI50 (IGROV-1) was 19.1 µM, the CC50 (IGROV-1; [7]) was over 100 µM and the TGI (IGROV-1; read-out: Log TGI (converted)) was 44.7 µM. The GI50 (DU-145) was 18.2 µM, the CC50 (DU-145; [7]) was over 100 µM and the TGI (DU-145; read-out: Log TGI (converted)) was 45.7 µM. The Activity [2] was 40%, the GI50 (SK-MEL-5) was 14.8 µM and the LC50 (SK-MEL-5) was 52.5 µM. It also gave a TGI (SK-MEL-5; read-out: Log TGI (converted)) of 27.5 µM, a GI50 (NCI-H522) of over 100 µM and a CC50 (NCI-H522; [7]) of 41.7 µM. The TGI (NCI-H522; read-out: Log TGI (converted)) was 15.1 µM, the GI50 (HCT-116) was 18.6 µM and the CC50 (HCT-116; [7]) was 75.9 µM. The TGI (HCT-116; read-out: Log TGI (converted)) was 37.2 µM, the IC50 [3] was 0.6 µM and the GI50 (A549) was 19.1 µM. For the same compound, the CC50 (A549; [7]) was over 100 µM, the TGI (A549; read-out: Log TGI (converted)) was 50.1 µM and the GI50 (HCT-15) was 15.1 µM. For the same compound, the CC50 (HCT-15; [7]) was over 100 µM, the TGI (HCT-15; read-out: Log TGI (converted)) was 40.7 µM and the GI50 (UACC-257) was 27.5 µM. The LC50 (UACC-257) was over 100 µM, the TGI (UACC-257; read-out: Log TGI (converted)) was 56.2 µM and the GI50 (HOP-92) was 17.4 µM. The CC50 (HOP-92; [7]) was over 100 µM, the TGI (HOP-92; read-out: Log TGI (converted)) was 46.8 µM and the GI50 (T47D [4]) was 20.9 µM. It also gave an LC50 (T47D [4]) of over 100 µM, a TGI (T47D [4]; read-out: Log TGI (converted)) of 93.3 µM and a GI50 (HT-29) of 18.6 µM. It also gave a CC50 (HT-29; [7]) of 72.4 µM, a TGI (HT-29; read-out: Log TGI (converted)) of 37.2 µM and a GI50 (SK-OV-3) of 32.4 µM. For the same compound, the LC50 (SK-OV-3) was over 100 µM, the TGI (SK-OV-3; read-out: Log TGI (converted)) was 85.1 µM and the GI50 (SW-620) was 21.4 µM. The CC50 (SW-620; [7]) was 77.6 µM, the TGI (SW-620; read-out: Log TGI (converted)) was 40.7 µM and the GI50 (786-0) was 25.1 µM. It also gave an LC50 (786-0) of over 100 µM, a TGI (786-0; read-out: Log TGI (converted)) of over 100 µM and a GI50 (PC-3) of 20.4 µM. The LC50 (PC-3) was over 100 µM, the TGI (PC-3; read-out: Log TGI (converted)) was 67.6 µM and the GI50 (SF-295) was 24.5 µM. It also gave an LC50 (SF-295) of over 100 µM, a TGI (SF-295; read-out: Log TGI (converted)) of 77.6 µM and a GI50 (COLO 205) of 25.1 µM. The CC50 (COLO 205; [7]) was over 100 µM, the TGI (COLO 205; read-out: Log TGI (converted)) was 50.1 µM and the GI50 (MCF7) was 25.1 µM. The LC50 (MCF7) was over 100 µM, the TGI (MCF7; read-out: Log TGI (converted)) was 60.3 µM and the Activity (T47D [5]) was “inactive”. It also gave a GI50 (NCI-H460) of 17.8 µM, a CC50 (NCI-H460; [7]) of over 100 µM and a TGI (NCI-H460; read-out: Log TGI (converted)) of 42.7 µM. For the same compound, the GI50 (OVCAR-4) was 26.3 µM, the LC50 (OVCAR-4) was over 100 µM and the TGI (OVCAR-4; read-out: Log TGI (converted)) was over 100 µM. For the same compound, the GI50 (SF-268) was 20.4 µM, the LC50 (SF-268) was over 100 µM and the TGI (SF-268; read-out: Log TGI (converted)) was 58.9 µM. It also gave an IC50 [6] of 0.8 µM, a GI50 (NCI/ADR-RES) of 26.3 µM and an LC50 (concentration killing 50% of cells) (NCI/ADR-RES) of over 100 µM. The TGI (NCI/ADR-RES; read-out: Log TGI (converted)) was 75.9 µM, the GI50 (SK-MEL-28) was 20 µM and the CC50 (SK-MEL-28; [7]) was 87.1 µM. The TGI (SK-MEL-28; read-out: Log TGI (converted)) was 41.7 µM, the GI50 (ACHN) was 22.4 µM and the CC50 (ACHN; [7]) was over 100 µM. It also gave a TGI (ACHN; read-out: Log TGI (converted)) of 64.6 µM, a GI50 (OVCAR-8) of 28.8 µM and an LC50 (OVCAR-8) of over 100 µM. The TGI (OVCAR-8; read-out: Log TGI (converted)) was over 100 µM, the GI50 (SK-MEL-2) was 18.6 µM and the LC50 (SK-MEL-2) was 91.2 µM. For the same compound, the TGI (SK-MEL-2; read-out: Log TGI (converted)) was 40.7 µM, the GI50 (EKVX) was 28.8 µM and the CC50 (EKVX; [7]) was over 100 µM. It also gave a TGI (EKVX; read-out: Log TGI (converted)) of 97.7 µM, a GI50 (UACC-62) of 15.5 µM and an LC50 (lethal concentration, 50% cell kill) (UACC-62) of 57.5 µM. For the same compound, the TGI (UACC-62; read-out: Log TGI (converted)) was 29.5 µM.
